Results taken from ChEMBL document CHEMBL4622873, “Chlorosphaerolactylates A-D: Natural Lactylates of Chlorinated Fatty Acids Isolated from the Cyanobacterium Sphaerospermopsis sp. LEGE 00249” (2020).
Values after ≈ are worked out from the molar mass of the structure shown.

Tests used:
Format in all cases: functional
Staphylococcus aureus = assay: Bactericidal activity against Staphylococcus aureus spa type t1333/S54F9 by CLSI-based broth microdilution method
Outline: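 S. aureus clinical isolate S54F9, revived on Mueller-Hinton agar at 37 °C from 25% (v/v) glycerol stocks held at -20 °C, then kept at 4 °C. Broth microdilution susceptibility test in 96-well plates, after which the upper wells were subcultured onto solid MSA agar to read the bactericidal endpoint.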

Candida parapsilosis = assay: Fungicidal activity against Candida parapsilosis SMI416 by CLSI-based broth microdilution method; conditions: Lodderomyces parapsilosis
Outline: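 C. parapsilosis SMI416, a clinical isolate from a bloodstream infection, revived on Mueller-Hinton agar at 37 °C from 25% (v/v) glycerol stocks held at -20 °C, then maintained at 4 °C. Media and solutions were made in ultrapure water and autoclaved at 121 °C for 15 min.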

Staphylococcus hominis = assay: Antibiofilm activity against coagulase-negative Staphylococcus hominis FI31 incubated for 48 hrs by crystal violet staining-based method
Outline: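 Strain FI31 is a clinical isolate recovered from an infected prosthesis. Media and solutions were made in ultrapure deionized water and sterilized by autoclaving at 121 °C for 15 min.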

Row | SMILES | MBC (Staphylococcus aureus) | MFC (Candida parapsilosis) | MBIC50 (Staphylococcus hominis)
1 | CC(OC(=O)CCCCCCCCCCCCl)C(=O)O (configuration not stated) | 2.7 to 6 mM (≈ 828 to 1840 µg/mL) | 2.7 to 6 mM (≈ 828 to 1840 µg/mL) | 0.5 to 1.1 mM
2 | CC(OC(=O)CCCCC(Cl)CCCCCC(Cl)Cl)C(=O)O (configuration not stated) | 2.7 to 6 mM (≈ 1010 to 2250 µg/mL) | 2.7 to 6 mM (≈ 1010 to 2250 µg/mL) | 0.5 to 1.1 mM
3 | CCCCCCC(Cl)CCCCC(=O)OC(C)C(=O)O (configuration not stated) | 2.7 to 6 mM (≈ 828 to 1840 µg/mL) | 2.7 to 6 mM (≈ 828 to 1840 µg/mL) | 0.5 to 1.1 mM
4 | C[C@H](OC(=O)CCCCC(Cl)CCCCCCCl)C(=O)O (some centres not stated) | 2.7 to 6 mM (≈ 921 to 2050 µg/mL) | 2.7 to 6 mM (≈ 921 to 2050 µg/mL) | 0.5 to 1.1 mM
